Measured values gathered from unrelated publications.
Compare with care: the assays were run in different laboratories.
MAP4K3: Mitogen-activated protein kinase kinase kinase kinase 3 (MAP4K3, Homo sapiens, UniProt Q8IVH8)
ADORA1: Adenosine receptor A1 (ADORA1, Homo sapiens, UniProt P30542)
OTUD6B: Deubiquitinase OTUD6B (OTUD6B, Homo sapiens, UniProt Q8N6M0)
MMP7: Matrilysin (MMP7, Homo sapiens, UniProt P09237)

COc1cc(Nc2ncc(F)c(Nc3ccc4c(n3)NC(=O)C(C)(C)O4)n2)cc(OC)c1OC — inhibition (MAP4K3; binding; competition with immobilised ligand; 10 µM): 52%
O[C@H]1[C@H](n2cnc3c(NC(C4CCCCC4)C4CCCCC4)nc(Cl)nc32)[C@H]2C[C@@]2(CF)[C@H]1O — inhibition (ADORA1; ligand displacement; radioligand; 10 µM): 47%
CCN(CC)CCCC[C@H](NC(=O)[C@H](CC(C)C)NC(=O)[C@H](C)NC(=O)[C@H](Cc1ccccc1)NC(=O)c1ccc(C(C)(C)C)cc1)C(=O)N[C@@H](CO)C(=O)OC — inhibition (Neuromedin-K receptor (TACR3, Homo sapiens, UniProt P29371); ligand displacement; radioligand; 10 µM): 8%
CCOC(=O)[C@@]12C[C@@H]1[C@@H](n1cnc3c(NC(C4CCCC4)C4CCCC4)nc(Cl)nc31)[C@H](O)[C@@H]2O — inhibition (ADORA1; ligand displacement; radioligand; 10 µM): 55%
Cn1cc(-c2cc(F)cc(N3CCn4c(cc5c4CCCC5)C3=O)c2CO)cc(Nc2ccc(N3CCN(C4COC4)CC3)cn2)c1=O — inhibition (Inhibitor of nuclear factor kappa-B kinase subunit alpha (CHUK, Homo sapiens, UniProt O15111); enzyme activity; inhibitor; 0.1 µM): 14%
N=C(N)c1ccc2cc(OC(=O)c3ccc(N=C(N)N)cc3)ccc2c1 — inhibition (OTUD6B; enzyme activity; inhibitor; 10 µM): 9%
OC[C@@]12C[C@@H]1[C@@H](n1cnc3c(NC(C4CCCC4)C4CCCC4)nc(Cl)cc31)[C@H](O)[C@@H]2O — inhibition (ADORA1; ligand displacement; radioligand; 10 µM): 11%
CNC(=O)[C@H](Cc1ccccc1)NC(=O)[C@H](CC(C)C)[C@H](CSc1cccs1)C(=O)NO — inhibition (MMP7; enzyme activity; inhibitor; 10 nM): 94%
O[C@H]1[C@H](n2cnc3c(NC(C4CCCC4)C4CCCC4)nc(Cl)nc32)[C@H]2C[C@@]2(CSc2ccccc2F)[C@H]1O — inhibition (ADORA1; ligand displacement; radioligand; 10 µM): -6%
c1ccc(C(NCCNC(c2ccccc2)c2ccccc2)c2ccccc2)cc1 — inhibition (MMP7; enzyme activity; inhibitor; 10 µM): -5%
C#Cc1n[nH]c2c(-c3cn([C@@H](C)c4ccccc4)c(=O)[nH]c3=O)cc(F)cc12 — inhibition (MAP4K3; enzyme activity; inhibitor; 0.1 µM): -1.9%
CN(C)C(=O)COC(=O)Cc1ccc(OC(=O)c2ccc(NC(=N)N)cc2)cc1 — inhibition (Ubiquitin carboxyl-terminal hydrolase 5 (USP5, Homo sapiens, UniProt P45974); enzyme activity; inhibitor; 10 µM): 1%
C#Cc1n[nH]c2c(-c3cn([C@@H](C)c4ccccn4)c(=O)[nH]c3=O)cc(F)cc12 — inhibition (MAP4K3; enzyme activity; inhibitor; 0.1 µM): -2.5%
C[C@H](C(=O)N[C@H]1COc2ccccc2[C@@H]1S(C)(=O)=O)c1ccc(F)cc1 — inhibition (MMP7; enzyme activity; inhibitor; 10 µM): -6%
CCOC(=O)c1ccc(OC(=O)CCCCCNC(=N)N)cc1 — inhibition (OTUD6B; enzyme activity; inhibitor; 10 µM): 3%
